Source: PubChem BioAssay
Shown is part of a subset that was picked to be rich in hits.
XBP1 UPR activ – adaptive UPR (XBP1) activation; 330,000 tested, 0.33% active; activation, % at 20 µM; AID 463104; CHO-XBP1 luciferase reporter, IRE1-XBP1 UPR activation, luminescence; percent of tunicamycin response, DMSO as zero;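 active means versus positive control, 20 µM dose yields 30% or more activation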;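 further: 100% = tunicamycin at 10 µg/mL and 0% = DMSO only wells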
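Signal: luciferase luminescence; Assay system: CHO-XBP1 luciferase reporter cells; Amount: one thousand reporter cells per well; Dosing: 20 µM single concentration, DMSO 1%; Benchmarks: high control tunicamycin 10 µg/mL final, low control DMSO vehicle only; Schedule: 6 h compound exposure at 37 °C, 5% CO2; Evaluation: percent activation relative to tunicamycin reference.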
CHOP UPR activ – apoptotic UPR (CHOP) activation; CHO-CHOP luciferase reporter, luminescence; percent of tunicamycin response over DMSO baseline; 330,000 tested, 0.34% active; activation, % at 10 µM;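 active means at 10 µM dose, activation of 40% or more, normalized to positive control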;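 further: 100% = tunicamycin at 10 µg/mL and 0% = DMSO alone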
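Assay system: CHO-CHOP cells, stable luciferase reporter of PERK-eIF2a-CHOP signalling / Buffer or medium: F12 plus 10% serum / Compound dosing: one dose, 10 µM in 0.5% DMSO / Times: 6 h compound treatment, 37 °C / Technique: luciferase luminescence / Read-out: % reporter activation, DMSO baseline versus tunicamycin full activation / Benchmarks: tunicamycin and DMSO controls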
CHOP inh – blocks CHOP induction under ER stress. 220,000 tested, 3.8% active. AID 2732. inhibition, % at 10 µM. CHO-K1 CHOP-promoter luciferase, tunicamycin-induced, 15-18 h;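 active means compounds that reduced the stress-induced luciferase reporter signal by more than about 70% of percent inhibition, limit read from the data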;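 further: 0% = tunicamycin plus vehicle and 100% = wells without tunicamycin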
TbMetRS inhib – Trypanosoma brucei MetRS inhibition. purified T. brucei MetRS, ATP depletion, Kinase-Glo luminescence. inhibition, % at 11.9 µM. 360,000 tested, 0.4% active;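 active means inhibition above a per-plate cutoff of the control wells' mean inhibition plus 3 SD, cut at about 5.5% in these data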;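 further: 0% = DMSO wells median and 100% = median of wells with control inhibitor compound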
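Measured by: Kinase-Glo luciferase luminescence reporting remaining unconsumed ATP. Material: purified T. brucei MetRS enzyme. Doses: 11.9 µM compound single dose, 0.9% DMSO. Medium: HEPES buffer containing pyrophosphatase, BSA, spermine, DTT. Times: 15 min preincubation, 2 h reaction, all 25 °C. Reagent: methionine, ATP and bulk E. coli tRNA.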
V-ATPase pH – regulators of yeast V-ATPase proton transport; S. cerevisiae, pHLuorin cytosolic pH fluorescence; response, % at 10 µM; 350,000 tested, 0.37% active; in the data active means response mostly above about 7.3%, no sharp cut-off; inactive means mostly below about 5.4%; further: actives read high
CHOP inh conf – confirmation of CHOP induction inhibitors; inhibition, % at 10 µM; 2,100 tested, 45% active; shares compounds with CHOP inh; CHO-CHOP promoter luciferase reporter, tunicamycin-induced, luminescence;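 active means mean of three repeat readings of reporter signal inhibition above a set limit, cut at about 70% in these data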;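 further: 0% = tunicamycin plus vehicle and 100% = wells lacking tunicamycin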
Starred values were filed as active, the others as inactive; . = no result shown.

SMILES	XBP1 UPR activ	CHOP UPR activ	CHOP inh	TbMetRS inhib	V-ATPase pH	CHOP inh conf
BrC(=C\c1ccccc1)/C=N/n1cnnc1	.	.	106*	0	0	-22
Nc1nc(Nc2ccccc2)n[nH]1	-4	1	13	-1	2	.
O=C(CSc1nnc(SCc2cccc3ccccc23)s1)N=Nc1c(O)[nH]c2ccccc12	.	.	97*	.	.	15
Nc1c(C(=O)Nc2nc3ccccc3s2)sc2nc(-c3cccs3)ccc12	29	26	102*	0	-49	82*
O/N=C/c1cc(Cl)ccc1OCc1ccccc1Cl	1	0	107*	-1	-1	30
CCN=C1S/C(=C\c2ccc(O)c(OCC)c2)C(=O)N1CC	16	2	42	0	3	.
CCOC(=O)c1cnc(-n2nc(C)cc2C)nc1NCCc1ccccc1	16	37	101*	0	-2	-8
CC(C)(C)C(=O)Cn1ncc(Br)c(Br)c1=O	.	.	104*	0	-1	85*
CN1CCc2c(sc(NC(=O)c3cc4cc([N+](=O)[O-])ccc4s3)c2C(N)=O)C1	.	.	101*	.	.	132*
O=C(CN1C(=O)NC2(CCCC2)C1=O)OCc1c(F)cccc1Cl	-3	0	.	0	3	.
CCOC(=O)c1sc(NC(=O)c2cc3ccccc3o2)nc1C	2	6	-43	0	1	.
O=C(COc1ccc(Cl)cc1)N(Cc1ccccc1)c1nc(-c2ccccc2)cs1	6	3	103*	0	-2	54
CCOC(=O)c1c(N)sc(C(O)(C(F)(F)F)C(F)(F)F)c1-c1ccc(Cl)cc1	-4	-1	98*	-1	-3	121*
O=C(NC1CCCCC1)c1cccc(NC(=O)c2ccccc2Cl)c1	.	.	.	0	.	.
O=C(CN1c2ccccc2Sc2ccccc21)NNC(=O)Nc1ccc(Cl)c(Cl)c1	-3	1	20	0	-4	.
COc1ccc2nc(C)cc(SCC(=O)N/N=C/c3ccc(O)c(O)c3)c2c1	6	0	-35	0	-3	.
COc1ccc(Cl)cc1C=CC=Nc1ccccc1O	.	.	.	0	2	.
CC(C)Cn1c(N)c(C(=O)COC(=O)CC23CC4CC(CC(C4)C2)C3)c(=O)n(C)c1=O	2	4	98*	-3	1	90*
COc1ccc(CN=Cc2[nH]c3ccc(Br)c(Cl)c3c2O)cc1	-2	1	43	0	-3	.
C[C@H](CO)N1C[C@H](C)[C@@H](CN(C)Cc2ccc3cccnc3c2)OCc2cnnn2CCCC1=O	.	.	.	0	1	.
O=C(/C=C/c1ccccc1F)c1cccc([N+](=O)[O-])c1	2	-2	-43	-1	1	.
Cc1ccc(NC(=S)NC(NC(=O)c2ccccc2)C(Cl)(Cl)Cl)c(C)c1 (stereo not drawn)	-3	0	55	-1	5	.
COc1ccc(Cl)c(Cn2c(NCc3ccco3)nc3c2c(=O)n(C)c(=O)n3C)c1	-5	2	19	0	-2	.
Cc1ccccc1N1C(=O)c2sc3nc4c(c(=O)n3c2C1=O)CCC4	-2	0	106*	-1	1	-14
CCc1nc2ccc(C(=O)NCc3ccc4c(c3)OCO4)cn2c1N(CCC(C)C)CCN(C)C	.	.	.	-1	.	.
SMILES	XBP1 UPR activ	CHOP UPR activ	CHOP inh	TbMetRS inhib	V-ATPase pH	CHOP inh conf
CC(C)(C)c1ccc(OCC(=O)N/N=C/c2ccc(N3CCOCC3)cc2)cc1	-3	2	105*	0	-2	65
CCN(CC(O)Cn1c2ccccc2c2ccccc21)S(=O)(=O)c1ccc(C)cc1 (stereo not drawn)	-2	1	99*	0	-4	35
COc1ccc2[nH]c(=O)c(CN(C(=O)c3cccnc3)c3ccc(C)cc3C)cc2c1	-2	1	10	0	2	.
CC(C)[C@H](NC(=O)[C@@H]1CSC2c3ccccc3C(=O)N21)C(=O)NCc1ccncc1 (stereo partly drawn)	-1	3	.	0	-2	.
CC(=O)Oc1oc(-c2ccccc2)nc1/C=N/c1ccccn1	2	9	101*	0	-2	-42
C=CCc1cc(C)ccc1OCC(O)CN1CCN(c2ccccc2)CC1 (stereo not drawn)	-2	0	106*	0	0	96*
CC(C(=O)O/N=C(\N)c1ccccn1)c1ccc([N+](=O)[O-])cc1 (stereo not drawn)	-4	0	.	0	1	.
